From ChEMBL document CHEMBL2086324, “Synthesis and antimalarial activity of new haemanthamine-type derivatives” (Bioorg Med Chem, 2012)

tested on: Plasmodium falciparum; test: Antiplasmodial activity against chloroquine-sensitive Plasmodium falciparum F-32 Tanzania assessed as inhibition of parasitemia after 3 days; assay type: functional, organism-based; settings: 72 h
Summary of the method: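 P. falciparum grown in glucose-enriched RPMI 1640 with 10% human serum, 37 °C. After 24 h the medium was replaced with fresh medium containing compound in DMSO at 0.1, 1 and 10 µg/mL, and incubation continued 48 h. Parasitemia was counted by blood smear per well on day 3 against control. IC50 was read graphically from concentration vs percent inhibition. Chloroquine 0.04 µM served as positive control.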

Question: How did the IC50 turn out when `O[C@@H]1C=C[C@@]23c4cc5c(cc4CN(C[C@H]2O)[C@H]3C1)OCO5` was run?
Answer: 13.2 µM

Question: Which IC50 does the source give for `COC1c2cc3c(cc2[C@@]24C=C[C@@H](OC)C[C@@H]2N1C[C@H]4O)OCO3` (stereo partly specified) here?
Answer: 75.5 µM

Question: `CO[C@@H]1C=C[C@@]23c4cc5c(cc4CN(C[C@H]2OC(C)=O)[C@H]3C1)OCO5` was tested. Which IC50 did it give?
Answer: 75.8 µM

Question: Which IC50 does the source give for `C=Cc1ccc(C(=O)O[C@@H]2CN3Cc4cc5c(cc4[C@]24C=C[C@@H](OC)C[C@H]34)OCO5)cc1` here?
Answer: > 100 µM

Question: For `CO[C@@H]1C=C[C@@]23c4cc5c(cc4CN(C[C@H]2OC(=O)c2cccnc2)[C@H]3C1)OCO5`, which IC50 is on record?
Answer: 51.7 µM

Question: Which IC50 does the source give for `CO[C@@H]1C=C[C@@]23c4cc5c(cc4CN(C[C@H]2OC(=O)c2ccc(Br)cc2)[C@H]3C1)OCO5` here?
Answer: 43.3 µM

Question: How did the IC50 turn out when `CO[C@@H]1C=C[C@@]23c4cc5c(cc4CN(C[C@H]2OC(=O)C(C)C)[C@H]3C1)OCO5` was run?
Answer: 56.6 µM

Question: Which IC50 does the source give for `C=CC(=O)O[C@@H]1CN2Cc3cc4c(cc3[C@]13C=C[C@@H](OC)C[C@H]23)OCO4` here?
Answer: 8.4 µM

Question: How did the IC50 turn out when `CO[C@@H]1C=C[C@]23c4cc5c(cc4CN([C@H]2C1)[C@H]1O[C@H]13)OCO5` was run?
Answer: 1.6 µM

Question: `CO[C@@H]1C=C[C@]23C(=O)CN(Cc4cc5c(cc42)OCO5)[C@H]3C1` was tested. Which IC50 did it give?
Answer: 73.5 µM

Question: How did the IC50 turn out when `CO[C@@H]1C=C[C@]23/C(=N/O)CN(Cc4cc5c(cc42)OCO5)[C@H]3C1` was run?
Answer: 95.5 µM

Question: With `Oc1cc2c(cc1O)[C@@]13C=C[C@@H](O)C[C@@H]1N(C2)C[C@H]3O` as the compound, how does the IC50 read?
Answer: 13.4 µM

Question: For `CO[C@@H]1C=C[C@@]23c4cc5c(cc4C[N+]([O-])(C[C@H]2O)[C@H]3C1)OCO5`, which IC50 is on record?
Answer: > 100 µM

Question: How did the IC50 turn out when `CO[C@@H]1CC[C@@]23c4cc5c(cc4CN(C[C@H]2O)[C@H]3C1)OCO5` was run?
Answer: 9.9 µM

Question: `CO[C@H]1C[C@@H]2N3Cc4cc5c(cc4[C@@]2([C@H](O)C3)[C@@H](Br)[C@@H]1Br)OCO5` was tested. Which IC50 did it give?
Answer: 6.5 µM

Question: For `CO[C@H]1C[C@@H]2N3Cc4cc5c(cc4[C@@]2([C@H](O)C3)[C@@H](O)[C@@H]1Br)OCO5`, which IC50 is on record?
Answer: 62.6 µM

Question: For `CO[C@H]1C[C@@H]2N3Cc4cc5c(cc4[C@@]2([C@H](O)C3)[C@@H](Br)[C@@H]1O)OCO5`, which IC50 is on record?
Answer: 72.6 µM

Question: For `CN(C=O)Cc1cc2c(cc1-c1ccc(O)cc1)OCO2`, which IC50 is on record?
Answer: 73.4 µM

Question: Which IC50 does the source give for `CCN(C=O)Cc1cc2c(cc1-c1ccc(O)cc1)OCO2` here?
Answer: > 100 µM

Question: How did the IC50 turn out when `CO[C@@H]1C=C[C@@]23c4cc5c(cc4C(OC(C)=O)N(C[C@H]2OC(C)=O)[C@H]3C1)OCO5` (stereo partly specified) was run?
Answer: 52.3 µM

Question: How did the IC50 turn out when `CO[C@@H]1C=C[C@@]23c4cc5c(cc4C(OC(=O)c4cccnc4)N(C[C@H]2O)[C@H]3C1)OCO5` (stereo partly specified) was run?
Answer: 7.1 µM

Question: Which IC50 does the source give for `CO[C@@H]1C=C[C@@]23c4cc5c(cc4C(OC(=O)c4ccc(Br)cc4)N(C[C@H]2OC(=O)c2ccc(Br)cc2)[C@H]3C1)OCO5` (stereo partly specified) here?
Answer: 2.9 µM

Question: Which IC50 does the source give for `CO[C@@H]1C=C[C@@]23c4cc5c(cc4C(OC(=O)C(C)C)N(C[C@H]2OC(=O)C(C)C)[C@H]3C1)OCO5` (stereo partly specified) here?
Answer: 52.5 µM

Question: Which IC50 does the source give for `CO[C@@H]1C=C[C@@]2(c3cc4c(cc3C=O)OCO4)C(=O)C=N[C@H]2C1` here?
Answer: 76.6 µM

Question: How did the IC50 turn out when `Oc1cc2c(cc1O)[C@@]13C=C[C@@H](O)C[C@@H]1N(C[C@H]3O)C2O` (stereo partly specified) was run?
Answer: 72.1 µM

Question: How did the IC50 turn out when `OC1c2cc3c(cc2[C@@]24C=C[C@H]5C[C@@H]2N1C[C@H]4O5)OCO3` (stereo partly specified) was run?
Answer: 84.2 µM

Question: Which IC50 does the source give for `CC(=O)O[C@@H]1C=C[C@@]23c4cc5c(cc4CN(C[C@H]2OC(C)=O)[C@H]3C1)OCO5` here?
Answer: > 100 µM

Question: With `COC(C(=O)O[C@@H]1C=C[C@@]23c4cc5c(cc4CN(C[C@H]2OC(=O)C(OC)c2ccccc2)[C@H]3C1)OCO5)c1ccccc1` (stereo partly specified) as the compound, how does the IC50 read?
Answer: 5.1 µM

Question: `O=C(O[C@@H]1C=C[C@@]23c4cc5c(cc4CN(C[C@H]2OC(=O)c2cccnc2)[C@H]3C1)OCO5)c1cccnc1` was tested. Which IC50 did it give?
Answer: 0.8 µM

Question: With `O=C(O[C@@H]1C=C[C@@]23c4cc5c(cc4CN(C[C@H]2OC(=O)c2ccc(Br)cc2)[C@H]3C1)OCO5)c1ccc(Br)cc1` as the compound, how does the IC50 read?
Answer: 3 µM

Question: With `CC(C)C(=O)O[C@@H]1C=C[C@@]23c4cc5c(cc4CN(C[C@H]2OC(=O)C(C)C)[C@H]3C1)OCO5` as the compound, how does the IC50 read?
Answer: 7 µM

Question: Which IC50 does the source give for `COc1cc2c(cc1O)CN1CC[C@@]23C=CC(O)C[C@H]13` (stereo partly specified) here?
Answer: 91.5 µM

Question: `CO[C@@H]1C=C[C@@]23c4cc5c(cc4CN(C[C@@H]2O)[C@H]3C1)OCO5` [(+)-HAEMANTHAMINE] was tested. Which IC50 did it give?
Answer: 1.3 µM

Question: With `C1=C[C@@]23c4cc5c(cc4CN4C[C@H]2O[C@@H]1C[C@H]43)OCO5` [APOHAEMANTHAMINE] as the compound, how does the IC50 read?
Answer: 92.9 µM

Question: Which IC50 does the source give for `CO[C@@H]1C=C[C@@]23c4cc5c(cc4[C@@H](O)N(C[C@H]2O)[C@H]3C1)OCO5` [HAEMANTHIDINE] here?
Answer: 1.2 µM

Question: For `O[C@@H]1C=C[C@]23CCN(Cc4cc5c(cc42)OCO5)[C@H]3C1` [VITTATINE], which IC50 is on record?
Answer: 7.3 µM
